From ChEMBL document CHEMBL3259668, “Synthesis of N-benzenesulfonamide-1H-pyrazoles bearing arylsulfonyl moiety: novel celecoxib analogs as potent anti-inflammatory agents” (Eur J Med Chem, 2014) come the findings set out here.

A word on the LD50: it is the dose at which mortality reaches 50%. As usually defined, the inhibition is the drop in the measured response relative to a control, in per cent. A low value points to a weak effect.

In series [1] the test system is Mus musculus. Nature of the series: Analgesic activity in ip dosed albino Swiss mouse after 0.5 hrs by hot plate test. It is filed as functional. Put shortly:
(§1)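 Mice given a single intraperitoneal dose of test compound (5-200 mg/kg). Reaction time on the hot plate was measured before treatment as the control and again at 15, 30, 60 and 120 min after injection, with a 60 s cut-off. Each animal served as its own control.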
A general note: Hot-plate and tail-flick tests time the reaction to a heat stimulus.

Series [2] relates to Rattus norvegicus. Nature of the series: Antiinflammatory activity in ip dosed Sprague-Dawley rat assessed as inhibition of carrageenan-induced foot paw edema after 2 hrs by plethysmometer analysis. It is filed as functional. Conditions: Sprauge-Dawley. Put shortly:
(§2)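 Rats fasted at least 16 h with free access to water. Compounds were given as a suspension in 0.5% methyl cellulose, with a vehicle-only negative control group. Paw volume was measured by water displacement on a plethysmometer before and after treatment. Inhibition (%) = (1 − D/C) × 100, where D and C are the paw-volume changes in treated and control groups.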
A general note: In the carrageenan paw model, swelling and tenderness develop within hours.

For series [3], the system named is Rattus norvegicus. Nature of the series: Antiinflammatory activity in ip dosed Sprague-Dawley rat assessed as inhibition of carrageenan-induced foot paw edema after 3 hrs by plethysmometer analysis. It is filed as functional. Particulars: Sprauge-Dawley. Put shortly: as §2
In series [4] the test system is Rattus norvegicus. Put plainly: Antiinflammatory activity in ip dosed Sprague-Dawley rat assessed as inhibition of carrageenan-induced foot paw edema after 1 hr by plethysmometer analysis. It is filed as functional. Particulars: Sprauge-Dawley. In outline: as §2
Series [5] deals with Mus musculus. Nature of the series: Analgesic activity in ip dosed albino Swiss mouse after 2 hrs by hot plate test. The class given is functional. In outline: as §1
A short description of series [6]: Toxicity in ip dosed mouse assessed as behavioral changes and death during observation up to 72 hrs. The class given is organism-based. Conditions: in vivo. Put shortly: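 Male mice in groups, given test compounds intraperitoneally at various doses. Watched continuously for up to 6 h, then kept under observation for 72 h, recording all behavioural changes and deaths. Percentage of deaths at each dose was converted to probits to calculate LD50 (mM/kg).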

Series [7] deals with Mus musculus. Nature of the series: Analgesic activity in ip dosed albino Swiss mouse after 1 hr by hot plate test. It is filed as functional. In outline:
as §1

The next series is filed under the species Ovis aries. Nature of the series: Selectivity index, ratio of ovine COX2 to ovine COX1.
Series [8] concerns the target T1, Prostaglandin G/H synthase 1 (Ovis aries) (UniProt P05979).
T1 sequence (whole entry): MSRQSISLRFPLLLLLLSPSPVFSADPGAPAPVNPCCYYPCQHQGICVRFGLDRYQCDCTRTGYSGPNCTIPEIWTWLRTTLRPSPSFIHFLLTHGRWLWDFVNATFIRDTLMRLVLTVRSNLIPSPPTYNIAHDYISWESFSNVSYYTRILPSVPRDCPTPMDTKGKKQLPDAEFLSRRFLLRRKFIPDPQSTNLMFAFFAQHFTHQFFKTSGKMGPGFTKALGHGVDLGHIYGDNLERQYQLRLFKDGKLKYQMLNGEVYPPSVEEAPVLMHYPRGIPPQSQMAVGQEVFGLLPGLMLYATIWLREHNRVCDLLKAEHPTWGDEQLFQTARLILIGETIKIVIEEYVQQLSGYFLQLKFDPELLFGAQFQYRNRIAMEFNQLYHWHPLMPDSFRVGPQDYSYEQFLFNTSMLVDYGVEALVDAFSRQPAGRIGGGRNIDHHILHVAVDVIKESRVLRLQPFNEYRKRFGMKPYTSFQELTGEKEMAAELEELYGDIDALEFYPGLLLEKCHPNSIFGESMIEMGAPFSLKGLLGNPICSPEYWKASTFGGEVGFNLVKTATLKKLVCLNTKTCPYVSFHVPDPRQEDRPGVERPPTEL
Nature of the series: Inhibition of ovine COX1 at 5 uM.

Series [9] relates to Rattus norvegicus. Put plainly: Gastrointestinal toxicity in albino rat assessed as ulcer index at 100 umol/kg, po qd for 3 days measured 6 hrs after last dose. Conditions: in vivo, 100 µmol/kg.

Take `Cc1ccc(C(=O)CS(=O)(=O)c2ccccc2)cc1`: the ED50 in the series with Mus musculus [1] stood at 168 µM/kg; in the series with Rattus norvegicus [2], 137 µM/kg; with Rattus norvegicus [3], 133 µM/kg; with Rattus norvegicus [4], 145 µM/kg; in the series on Mus musculus [5] it was 434 µM/kg; in the series on Mus musculus [7], 408 µM/kg. Further, the median lethal dose (LD50) at 72 h in [6] turned out to be 14300 µmol/kg.
Regarding `CC(=O)c1nn(-c2ccc(S(N)(=O)=O)cc2)c(-c2ccccc2)c1S(=O)(=O)c1ccccc1`, the ED50 was determined as 311 µM/kg with Mus musculus [1]; 376 µM/kg in the series with Rattus norvegicus [2]; 372 µM/kg with Rattus norvegicus [3]; 363 µM/kg in the series with Rattus norvegicus [4]; 261 µM/kg in the series with Mus musculus [5]; 261 µM/kg with Mus musculus [7]. Moreover, the LD50 at 72 h in series [6] is 10100 µmol/kg.
With `Cc1ccc(S(=O)(=O)CC(=O)c2ccc(Br)cc2)cc1`, the ED50 in the series with Mus musculus [1] came out at 73 µM/kg; in the series with Rattus norvegicus [2], 213 µM/kg; in the series with Rattus norvegicus [3] it was 200 µM/kg; in the series on Rattus norvegicus [4] it was 213 µM/kg; in the series on Mus musculus [5] it was 66 µM/kg; with Mus musculus [7], 69 µM/kg. The median lethal dose (LD50) at 72 h in [6] is 12700 µmol/kg.
As to `O=C(CS(=O)(=O)c1ccccc1)c1ccc(Br)cc1`, the ED50 with Mus musculus [1] is 218 µM/kg; in the series on Rattus norvegicus [2], 350 µM/kg; in the series on Rattus norvegicus [3], 327 µM/kg; with Rattus norvegicus [4], 550 µM/kg; in the series on Mus musculus [5] it was 318 µM/kg; in the series with Mus musculus [7], 318 µM/kg. Moreover, in [6], the 50% lethal dose (LD50) at 72 h was determined as 12400 µmol/kg.
For the compound `CC(=O)c1nn(-c2ccc(S(N)(=O)=O)cc2)c(-c2ccc(Br)cc2)c1S(=O)(=O)c1ccc(C)cc1`, in the series listed under Ovis aries, the Selectivity Index was determined as 13. In addition, the ED50 with Mus musculus [1] worked out at 69 µM/kg; with Rattus norvegicus [2] it was 54 µM/kg; in the series on Rattus norvegicus [3] it was 51 µM/kg; with Rattus norvegicus [4], 75 µM/kg; in the series with Mus musculus [5], 204 µM/kg; in the series on Mus musculus [7] it was 195 µM/kg. For the same compound, the inhibition in [8] worked out at 3%. Moreover, in [6], the 50% lethal dose (LD50) at 72 h is 7100 µmol/kg. Further, the UI with Rattus norvegicus [9] is recorded as 0.98.
Regarding `Cc1ccc(/C(CS(=O)(=O)c2ccccc2)=N\O)cc1`, the ED50 was 212 µM/kg with Mus musculus [1]; 238 µM/kg in the series on Rattus norvegicus [2]; 237 µM/kg in the series with Rattus norvegicus [3]; 271 µM/kg in the series with Rattus norvegicus [4]; 200 µM/kg in the series with Mus musculus [5]; 203 µM/kg in the series on Mus musculus [7]. Further, the median lethal dose (LD50) at 72 h in series [6] worked out at 9000 µmol/kg.
As for `O=S(=O)(C/C(=N/O)c1ccccc1)c1ccccc1`, the ED50 was 320 µM/kg with Mus musculus [1]; 245 µM/kg in the series on Rattus norvegicus [2]; 256 µM/kg with Rattus norvegicus [3]; 285 µM/kg with Rattus norvegicus [4]; 244 µM/kg with Mus musculus [5]; 265 µM/kg in the series with Mus musculus [7]. Besides, the LD50 at 72 h in series [6] was found to be 17400 µmol/kg.
`CC(=O)c1nn(-c2ccc(S(N)(=O)=O)cc2)c(-c2ccc(Br)cc2)c1S(=O)(=O)c1ccccc1`: the Selectivity Index in the series listed under Ovis aries worked out at 0.79. Also, the ED50 in the series on Mus musculus [1] is 57 µM/kg; in the series with Rattus norvegicus [2], 64 µM/kg; in the series with Rattus norvegicus [3], 68 µM/kg; in the series on Rattus norvegicus [4] it was 87 µM/kg; with Mus musculus [5], 80 µM/kg; in the series with Mus musculus [7] it was 81 µM/kg. Moreover, the inhibition in series [8] is 34%. In series [6], the LD50 at 72 h came to 7100 µmol/kg. In addition, the UI with Rattus norvegicus [9] turned out to be 2.86.
Consider `Cc1ccc(/C(CS(=O)(=O)c2ccccc2)=N\Nc2ccccc2)cc1`, for which the ED50 with Mus musculus [1] was found to be 220 µM/kg; in the series on Rattus norvegicus [2], 181 µM/kg; with Rattus norvegicus [3] it was 169 µM/kg; with Rattus norvegicus [4], 280 µM/kg; in the series on Mus musculus [5] it was 288 µM/kg; in the series with Mus musculus [7] it was 260 µM/kg. The LD50 at 72 h in [6] was 11500 µmol/kg.
As to `O=C(CS(=O)(=O)c1ccccc1)c1ccccc1`, the ED50 with Mus musculus [1] was 250 µM/kg; with Rattus norvegicus [2], 232 µM/kg; in the series on Rattus norvegicus [3] it was 242 µM/kg; with Rattus norvegicus [4], 238 µM/kg; in the series with Mus musculus [5], 145 µM/kg; in the series with Mus musculus [7], 158 µM/kg. Besides, the median lethal dose (LD50) at 72 h in [6] is 19700 µmol/kg.
As to `Cc1ccc(-c2cc(C(F)(F)F)nn2-c2ccc(S(N)(=O)=O)cc2)cc1` [CELECOXIB], the ED50 in the series on Mus musculus [1] turned out to be 156 µM/kg; in the series on Rattus norvegicus [2] it was 89 µM/kg; with Rattus norvegicus [3], 86 µM/kg; in the series on Rattus norvegicus [4] it was 89 µM/kg; with Mus musculus [5], 70 µM/kg; in the series on Mus musculus [7], 72 µM/kg. In series [6], the median lethal dose (LD50) at 72 h was 9800 µmol/kg. The UI with Rattus norvegicus [9] is given as 0.92.
As to `O=S(=O)(C/C(=N/Nc1ccccc1)c1ccccc1)c1ccccc1`, the ED50 in the series on Mus musculus [1] turned out to be 285 µM/kg; with Rattus norvegicus [2], 248 µM/kg; with Rattus norvegicus [3], 256 µM/kg; in the series with Rattus norvegicus [4], 270 µM/kg; in the series on Mus musculus [5], 345 µM/kg; in the series with Mus musculus [7], 319 µM/kg. Moreover, in [6], the LD50 at 72 h worked out at 14600 µmol/kg.
`CC(=O)c1nn(-c2ccc(S(N)(=O)=O)cc2)c(-c2ccc(C)cc2)c1S(=O)(=O)c1ccccc1`: the Selectivity Index in the series filed under Ovis aries is 1.83. Further, the ED50 in the series with Mus musculus [1] came to 50 µM/kg; with Rattus norvegicus [2] it was 102 µM/kg; with Rattus norvegicus [3], 95 µM/kg; in the series on Rattus norvegicus [4], 112 µM/kg; with Mus musculus [5], 147 µM/kg; in the series with Mus musculus [7] it was 147 µM/kg. In series [8], this compound showed an inhibition of 18%. Besides, the median lethal dose (LD50) at 72 h in series [6] was 10100 µmol/kg. Further, the UI in the series on Rattus norvegicus [9] is recorded as 2.25.
